This note sets out measurements from ChEMBL document CHEMBL5331128, “Alicyclic Ring Size Variation of 4-Phenyl-2-naphthoic Acid Derivatives as P2Y14 Receptor Antagonists” (J Med Chem, 2023).

The target of data set [1] is T1, P2Y purinoceptor 14 (Homo sapiens, UniProt Q15391).
T1 sequence (Q15391 whole entry): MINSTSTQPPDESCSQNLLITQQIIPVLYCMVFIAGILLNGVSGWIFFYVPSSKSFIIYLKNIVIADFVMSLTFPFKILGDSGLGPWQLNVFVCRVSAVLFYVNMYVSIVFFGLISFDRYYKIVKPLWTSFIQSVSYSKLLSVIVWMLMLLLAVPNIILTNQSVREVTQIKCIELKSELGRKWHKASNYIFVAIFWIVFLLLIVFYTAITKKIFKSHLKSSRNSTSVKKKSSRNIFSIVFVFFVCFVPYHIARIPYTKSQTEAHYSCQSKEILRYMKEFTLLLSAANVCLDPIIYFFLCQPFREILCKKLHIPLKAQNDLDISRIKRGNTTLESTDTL
In words: Displacement of fluorescent tracer 4-(4-(1-(4-(1-(6-(3-carboxylato-4-(3-iminio-3H-xanthen-9-yl)benzamido)hexyl)-4,5-dihydro-1H-pyrrol-3-yl)butyl)piperidin-1-ium-4-yl)phenyl)-7-(4-(trifluoromethyl)phenyl)-2-naphthoate from human P2Y14R stably expressed in CHO cells by flow cytometry. Type of data set: cell-based. The gist of the method: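 Whole-cell competitive binding: CHO cells expressing hP2Y14R (or HEK-293 cells expressing mP2Y14R) incubated with AlexaFluor488-labelled antagonist tracer at 20 nM.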
(Flow cytometry measures light scatter and fluorescence of single cells or particles in a stream.)

Data set [2] addresses Cytochrome P450 3A4 (Homo sapiens, UniProt P08684). Put plainly: Inhibition of CYP3A4 (unknown origin). Type of data set: ADME.
Data set [3] is described as follows: Lipophilicity, log D of compound at pH 7.4 incubated for 20 hrs by HPLC analysis. Type of data set: physicochemical. The note with it: buffer.
A short description of data set [4]: Stability in human plasma assessed as parent compound remaining at 1 uM and measured at 120 mins by LC-MS/MS analysis. Type of data set: ADME, cell-free. The note with it: 2 h. The procedure, abridged: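 Plasma from human, rat and mouse; percent parent remaining at 120 min.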
A short description of data set [5]: Protein binding in mouse plasma assessed as bound fraction. The class given is ADME, cell-free.

Bounds are passed on as bounds.

Sequence of Cytochrome P450 3A4 (P08684 whole entry): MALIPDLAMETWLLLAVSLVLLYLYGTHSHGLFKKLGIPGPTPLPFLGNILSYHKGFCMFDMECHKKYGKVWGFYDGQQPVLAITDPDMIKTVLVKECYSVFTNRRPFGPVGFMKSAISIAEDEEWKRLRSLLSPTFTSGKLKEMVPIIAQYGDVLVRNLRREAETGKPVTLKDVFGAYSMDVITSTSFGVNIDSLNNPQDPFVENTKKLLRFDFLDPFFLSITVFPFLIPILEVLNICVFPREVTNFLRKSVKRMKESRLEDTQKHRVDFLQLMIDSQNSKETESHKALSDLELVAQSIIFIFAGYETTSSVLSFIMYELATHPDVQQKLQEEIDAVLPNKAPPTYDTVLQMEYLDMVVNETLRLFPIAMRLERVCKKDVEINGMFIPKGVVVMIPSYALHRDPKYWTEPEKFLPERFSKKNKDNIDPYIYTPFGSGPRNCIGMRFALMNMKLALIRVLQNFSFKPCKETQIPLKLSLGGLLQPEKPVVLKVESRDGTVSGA

Broadly, the IC50 is the concentration needed to halve the response being measured. By logD is commonly meant the decadic logarithm of the distribution of all forms, ionised or not, between an organic phase and buffer at a given pH. The low end stands for lower lipophilicity, the high end for higher lipophilicity. For `O=C(O)c1cc(-c2ccc([C@]3(O)[C@@H]4CNC[C@H]3C4)cc2)c2ccc(-c3ccc(C(F)(F)F)cc3)cc2c1`, the IC50 in data set [1] was 5.92 nM; in data set [2], over 30000 nM. Moreover, the logD at 20 h in data set [3] was found to be 1.2. Moreover, the Stability in data set [4] is on record as 91.1%. Besides, the PPB in data set [5] stood at 99.86%.
